From ChEMBL document CHEMBL1157835, “Synthesis and evaluation of verticipyrone analogues as mitochondrial complex I inhibitors” (Bioorg Med Chem, 2010) come the findings set out here.

A short description of test [1]: Inhibition of NADH-ubiquinone oxidoreductase from beef heart submitochondrial particles by spectrophotometry. Set-up: species or system Bos taurus. The procedure, abridged: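 Bovine heart inverted SMP, activated with 300 NADH, 30 μg protein, 30 °C. 5 min inhibitor pre-equilibration, then 50 μM NADH added. Read at 340 nm. […] IC50 is the final concentration giving 50% inhibition; mean ± SD of three independent experiments.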

Test [2] is described as follows: Inhibition of NADH oxidase from beef heart submitochondrial particles by spectrophotometry. Set-up: species or system Bos taurus. The procedure, abridged: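 Bovine heart inverted SMP, stored in 0.25 M sucrose/10 mM Tris-HCl pH 7.4 at −80 °C, diluted to 0.5 mg/mL and activated with 300 NADH. Assayed at 30 °C in 50 mM Hepes pH 7.5, 5 mM MgCl2, 30 μg protein. SMP pre-equilibrated with inhibitor 5 min, then 50 μM NADH added. Rates from the linear part of the trace at 340 nm. Ethanol ≤2%.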

Test [3] is described as follows: Cytotoxicity against human CRL2365 cells by MTT assay. The class given is functional, cell-based. The procedure, abridged:
(§1)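 MTT growth assay. MCF-7, A-549 and 3LL cells grown in RPMI-1640; CRL-2365 and CRL-2366 grown in DMEM. All media had 10% FBS, penicillin G (100 U/mL) and streptomycin (100 μg/mL).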

Test [4] is described as follows: Inhibition of mitochondrial complex 1 in human MCF7 cells assessed as concentration required to obtain half maximal lactate production after 3 hrs by spectrophotometry. The format is cell-based. Conditions: MCF7, 3 h. The procedure, abridged: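 MCF-7 cells seeded at 2 × 10^5 per well and grown 24 h to about 50% confluence, then rinsed. Compounds given in Krebs-Ringer buffer for 3 h, with buffer controls. Supernatant lactate measured by ΔOD at 363 nm (ε 9.1 mM−1 cm−1). IC50 is the dose giving 50% of maximal lactate production. Points are the mean ± SD of triplicates; experiments repeated at least three times.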

The test system of test [5] is MCF-10A. The experiment in a line: Cytotoxicity against human MCF10A cells by MTT assay. The format is functional, cell-based. The procedure, abridged:
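MTT growth assay on MCF-10A cells grown in Mammary Epithelial Growth Medium following the supplier protocol.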

Test [6] concerns MCF7. The test can be described thus: Cytotoxicity against human MCF7 cells by MTT assay. The class given is functional, cell-based. The procedure, abridged: as §1
The nature of test [7]: Cytotoxicity against human CRL2366 cells by MTT assay. The class given is functional, cell-based. The procedure, abridged: as §1
Test [8] relates to A549. The test can be described thus: Cytotoxicity against human A549 cells by MTT assay. The class given is functional, cell-based. The procedure, abridged: as §1
A short description of test [9]: Cytotoxicity against mouse 3LL cells by MTT assay. The class given is functional, cell-based. The procedure, abridged: as §1

For `CCCCCCCC[C@](C)(O)CCc1oc(C)c(C)c(=O)c1C`, the values for the half-maximal inhibitory concentration (IC50) in test [1] and in [2] were 0.135 µM and 0.0475 µM, respectively.
In the case of `CCCCCCCCC(C)(O)CCc1oc(=O)c(C)c(O)c1C` (racemic), the IC50 was more than 31 µM in test [3]; 4.9 µM in test [4]; more than 31 µM in test [5]; more than 31 µM in [6]; more than 31 µM in test [7]; 16.4 µM in test [1]. The results for the IC50 in test [8], in test [9] and in test [2] were more than 31 µM, more than 31 µM and 13.6 µM, respectively.
Consider `COc1oc(CC(O)CCCCCCc2ccccc2)c(C)c(=O)c1C` (stereo not given), for which the IC50 in [3] was more than 27 µM; in test [4], 0.88 µM; in [5] it was 15.1 µM; in [6], more than 27 µM; in [7] it was more than 27 µM; in [1], 0.257 µM. The values for the half-inhibitory concentration (IC50) in test [8], in test [9] and in test [2] were more than 27 µM, 17.3 µM and 0.0725 µM, respectively.
`CCCCCCCC[C@](C)(O)CCc1oc(OC)c(C)c(=O)c1C`: the IC50 was determined as 2.4 µM in [3]; 0.18 µM in test [4]; 5.6 µM in [5]; 3.3 µM in test [7]; 0.126 µM in test [1]; 4.1 µM in [8]. Besides, the IC50 in test [9] was 0.34 µM; in test [2], 0.0432 µM.
Regarding `COc1oc(CC(O)CCCCCOc2ccccc2)c(C)c(=O)c1C` (stereo not given), the figures for the IC50 in test [1] and in test [2] were 0.595 µM and 0.219 µM, respectively.
Take `CCCCCCCCC(C)(O)CCc1[nH]c(=O)c(C)c(O)c1C` (racemic): the IC50 in test [1] is 1.25 µM; in test [2], 4.29 µM.
Consider `CCCCCCCC[C@@](C)(O)CCc1oc(=O)c(C)c(O)c1C`, for which the IC50 in test [3] is more than 31 µM; in test [4] it was 8.6 µM; in test [5] it was more than 31 µM; in [6], more than 31 µM; in test [7], more than 31 µM; in test [1], 19 µM. In addition, the IC50 in [8] was more than 31 µM; in test [9], more than 31 µM; in test [2] it was 14.7 µM.
Turning to `CCCCCCCCCC(O)Cc1oc(OC)c(C)c(=O)c1C` (stereo not given), the IC50 was 29.9 µM in [3]; 0.9 µM in test [4]; 9.9 µM in [5]; 23.2 µM in [6]; more than 31 µM in test [7]; 0.231 µM in [1]. Further, the IC50 in test [8] was found to be 20.7 µM; in test [9], 22.2 µM; in [2], 0.0649 µM.
Take `COc1oc(CC(O)CCCCCOc2ccc(-c3ccccc3)cc2)c(C)c(=O)c1C` (stereo not given): the IC50 in [3] amounted to 12.4 µM; in test [4], 0.34 µM; in test [5], 9.2 µM; in [6] it was 17.4 µM; in test [7], 19.5 µM; in [1], 0.102 µM. Further, the IC50 in test [8] was 17 µM; in test [9], 13.5 µM; in [2] it was 0.0359 µM.
As for `CCCCC(O)Cc1oc(OC)c(C)c(=O)c1C` (stereo not given), the IC50 is more than 20 µM in [4], more than 25 µM in [1] and more than 20 µM in test [2].
As for `CCCCCCCCC(C)(O)CCc1oc(C)c(C)c(=O)c1C` (racemic), the IC50 in test [3] was more than 31 µM; in test [4], 0.94 µM; in test [5], more than 31 µM; in test [6], more than 31 µM; in test [7] it was more than 31 µM; in [1] it was 0.18 µM. For the same compound, the results for the IC50 in test [8], in [9] and in [2] were more than 31 µM, more than 31 µM and 0.055 µM, respectively.
In the case of `CCCCCC[C@H]1C(=O)O[C@H](C)[C@H](NC(=O)c2cccc(NC=O)c2O)C(=O)O[C@@H](C)[C@@H]1OC(=O)CC(C)C` [ANTIMYCIN A], the IC50 in [4] is less than 0.15 µM.
Turning to `CCCCCCCC[C@@](C)(O)CCc1oc(C)c(C)c(=O)c1C`, the IC50 in test [1] turned out to be 0.145 µM; in [2], 0.0508 µM.
Turning to `CCCCCCCCC(C)(O)CCc1oc(OC)c(C)c(=O)c1C` (racemic), the IC50 amounted to 0.38 µM in [4], 0.151 µM in test [1] and 0.0526 µM in test [2].
Take `CCCCCCCC[C@](C)(O)CCc1oc(=O)c(C)c(O)c1C`: the IC50 in [3] was more than 31 µM; in test [4], 16.6 µM; in test [5], more than 31 µM; in [6], more than 31 µM; in test [7] it was more than 31 µM; in test [1] it was 13.3 µM. In addition, the figures for the IC50 in test [8], in test [9] and in [2] were more than 31 µM, more than 31 µM and 10.7 µM, respectively.
For `CCCCCCCC[C@@](C)(O)CCc1oc(OC)c(C)c(=O)c1C`, the IC50 in test [3] stood at 3.3 µM; in [4], 0.3 µM; in test [5] it was 5.3 µM; in test [6] it was 3.3 µM; in test [7], 2.7 µM; in [1] it was 0.133 µM. Besides, the IC50 in test [8] came out at 5.3 µM; in test [9] it was 0.39 µM; in [2], 0.0459 µM.
